Source: ChEMBL document CHEMBL1156184, “Synthesis and biological evaluation of 4-(hydroxyimino)arylmethyl diarylpyrimidine analogues as potential non-nucleoside reverse transcriptase inhibitors against HIV” (Bioorg Med Chem, 2010)

Key:
[1] = test system: Human immunodeficiency virus 1; assay: Antiviral activity against HIV1 3B infected in human MT4 cells assessed as protection from virus-induced cytopathogenicity after 4 days by MTT assay; format: functional, organism-based; conditions: Human immunodeficiency virus 1, 3B, MT4, 96 h
How it was run: (§1)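 MT-4 cells at 1 × 10⁵ cells/mL infected with HIV (IIIB or ROD) at a multiplicity of infection of 0.02, using virus stocks titrated in MT-4 cells as CCID₅₀. Compound present during a 4-day incubation at 37 °C. Viable cells counted by MTT. EC₅₀ is the concentration protecting cells against viral cytopathogenicity by 50%. Values are means of at least two separate experiments.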

[2] = test system: Human immunodeficiency virus 1; assay: Antiviral activity against HIV1 expressing reverse transcriptase K103N/Y181C double mutant infected in human MT4 cells assessed as protection against virus-induced cytopathogenicity after 4 days by MTT assay; format: functional, organism-based; conditions: Human immunodeficiency virus 1, MT4, 96 h
How it was run: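 RES056 strain (carries K103N and Y181C), titrated in MT-4 cells as CCID50. MT-4 cells at 1 × 10⁵ cells/mL infected at MOI 0.02 and incubated 4 days at 37 °C with compound. Viable cells counted by MTT. EC50 is the concentration protecting cells by 50% against viral cytopathogenicity. Values are means of at least two separate experiments.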

[3] = Cytotoxicity against human MT4 cells after 4 days by MTT assay; format: cell-based
How it was run: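 Uninfected MT-4 cells were run in parallel with the antiviral assay: 4 days at 37 °C with compound, then viability read by MTT. CC₅₀ is the concentration that reduces viability of uninfected cells by 50%. Values are means of at least two separate experiments.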

[4] = Selectivity index, ratio of CC50 for human MT4 cells to EC50 for HIV1 3B; format: toxicity, cell-based; conditions: read-out: Ratio CC50/EC50
How it was run: (§2)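 Selectivity index is CC₅₀ in uninfected MT-4 cells divided by EC₅₀ against the given strain (IIIB or ROD). Both values come from parallel 4-day MTT assays, with cells infected at a multiplicity of infection of 0.02.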

[5] = test system: Human immunodeficiency virus 2; assay: Antiviral activity against HIV2 ROD infected in human MT4 cells assessed as protection from virus-induced cytopathogenicity after 4 days by MTT assay; format: functional, organism-based; conditions: Human immunodeficiency virus 2, ISOLATE ROD, MT4, 96 h; how it was run: as §1
[6] = Selectivity index, ratio of CC50 for human MT4 cells to EC50 for HIV2 ROD; format: toxicity, cell-based; conditions: read-out: Ratio CC50/EC50; how it was run: as §2
[7] = test system: Human immunodeficiency virus 1; assay: Ratio of nevirapine EC50 to compound EC50 for HIV1 3B infected in human MT4 cells; format: functional
[8] = test system: Human immunodeficiency virus 1; assay: Ratio of delavirdine EC50 to compound EC50 for HIV1 3B infected in human MT4 cells; format: functional

Row | SMILES | EC50 [1] [µM] | EC50 [2] [µM] | CC50 at 96 h [3] [µM] | selectivity ratio [4] | EC50 [5] [µM] | selectivity ratio [6] | Ratio EC50 [7] | Ratio EC50 [8]
1 | Cc1ccc(/C(=N/O)c2ccnc(Nc3ccc(C#N)cc3)n2)cc1 | 0.006 | ≥ 5.1 | 13.3 | 2390 | ≥ 6.54 | ≤ 2 | – | –
2 | N#Cc1ccc(Nc2nccc(/C(=N\O)c3ccc(Br)cc3)n2)cc1 | 0.127 | ≥ 7.21 | 26 | 205 | ≥ 4.97 | ≤ 5 | – | –
3 | N#Cc1ccc(Nc2nccc(/C(=N\O)c3ccccc3)n2)cc1 | 0.569 | 5.6 | 14 | 24.6 | ≥ 14 | < 1 | – | –
4 | CC(C)(C)c1ccc(/C(=N/O)c2ccnc(Nc3ccc(C#N)cc3)n2)cc1 | 0.144 | 7.2 | 33.7 | 234 | ≥ 33.7 | < 1 | – | –
5 | O=C1Nc2ccc(Cl)cc2[C@@](C#CC2CC2)(C(F)(F)F)O1 [EFAVIRENZ] | – | 0.18 | > 6.34 | – | – | – | – | –
6 | N#Cc1ccc(Nc2nccc(/C(=N\O)c3cccc4ccccc34)n2)cc1 | 0.039 | > 33.1 | 33.1 | 844 | > 33.1 | < 1 | – | –
7 | N#Cc1ccc(Nc2nccc(/C(=N\O)c3ccc4ccccc4c3)n2)cc1 | 0.047 | > 14.3 | 31.6 | 673 | > 14.3 | < 1 | – | –
8 | COc1ccc(/C(=N/O)c2ccnc(Nc3ccc(C#N)cc3)n2)cc1 | 0.013 | 10.3 | 50.2 | 3790 | ≥ 4.72 | ≤ 11 | – | –
9 | CC(C)Nc1cccnc1N1CCN(C(=O)c2cc3cc(NS(C)(=O)=O)ccc3[nH]2)CC1 [DELAVIRDINE] | 0.72 | > 43.8 | > 43.8 | > 62 | – | – | – | –
10 | N#Cc1ccc(Nc2nccc(/C(=N\O)c3cccc(F)c3)n2)cc1 | 0.225 | ≥ 6.7 | 15.3 | 67.9 | ≥ 8.33 | ≤ 2 | – | –
11 | N#Cc1ccc(Nc2nccc(/C(=N\O)c3ccccc3F)n2)cc1 | 0.053 | > 5.67 | 5.67 | 106 | > 5.67 | < 1 | – | –
12 | N#Cc1ccc(Nc2nccc(/C(=N\O)c3ccccc3Cl)n2)cc1 | 0.013 | > 12.6 | 12.6 | 997 | > 12.6 | < 1 | – | –
13 | Cc1cc(C)cc(/C(=N/O)c2ccnc(Nc3ccc(C#N)cc3)n2)c1 | 0.047 | 7.89 | 35.9 | 756 | ≥ 8.96 | ≤ 4 | – | –
14 | N#Cc1ccc(Nc2nccc(/C(=N\O)c3cccc(Cl)c3)n2)cc1 | 0.298 | > 14.9 | 30.4 | 102 | ≥ 7.3 | ≤ 4 | – | –
15 | Cc1ccnc2c1NC(=O)c1cccnc1N2C1CC1 [NEVIRAPINE] | 0.2 | > 15 | > 15 | > 75 | – | – | – | –
16 | Cc1ccccc1/C(=N/O)c1ccnc(Nc2ccc(C#N)cc2)n1 | 0.048 | ≥ 1.59 | 29.9 | 619 | > 29.9 | < 1 | – | –
17 | N#Cc1ccc(Nc2nccc(/C(=N\O)c3cccc(Br)c3)n2)cc1 | 0.362 | > 23.5 | 23.5 | 65 | > 23.5 | < 1 | – | –
18 | N#Cc1ccc(Nc2nccc(/C(=N\O)c3ccc(F)cc3)n2)cc1 | 0.827 | 13.8 | > 377 | > 456 | 19.9 | > 19 | – | –
19 | COc1cccc(/C(=N/O)c2ccnc(Nc3ccc(C#N)cc3)n2)c1 | 0.025 | 8.72 | 30.5 | 1220 | 8.31 | 3.67 | 8 | 29
20 | N#Cc1ccc(Nc2nccc(/C(=N\O)c3ccc(Cl)cc3)n2)cc1 | 0.083 | ≥ 7.62 | 17.2 | 209 | ≥ 7.33 | ≤ 2 | – | –
21 | N#Cc1ccc(Nc2nccc(/C(=N\O)c3ccccc3Br)n2)cc1 | 0.005 | > 13.2 | 13.2 | 2500 | > 13.2 | < 1 | – | –
22 | Cc1cccc(/C(=N/O)c2ccnc(Nc3ccc(C#N)cc3)n2)c1 | 0.032 | 4.52 | 20 | 626 | ≥ 11.6 | < 1 | – | –
